Usually IC50 stands for the point on the concentration scale where inhibition reaches its midpoint. The term Ki denotes the equilibrium dissociation constant of an inhibitor or competing ligand from its target.

Where only a bound is given, the exact number is not on record here.

For test [1], the target named is T1, Diacylglycerol lipase-alpha (Homo sapiens, UniProt Q9Y4D2).
T1 sequence (Q9Y4D2 whole entry): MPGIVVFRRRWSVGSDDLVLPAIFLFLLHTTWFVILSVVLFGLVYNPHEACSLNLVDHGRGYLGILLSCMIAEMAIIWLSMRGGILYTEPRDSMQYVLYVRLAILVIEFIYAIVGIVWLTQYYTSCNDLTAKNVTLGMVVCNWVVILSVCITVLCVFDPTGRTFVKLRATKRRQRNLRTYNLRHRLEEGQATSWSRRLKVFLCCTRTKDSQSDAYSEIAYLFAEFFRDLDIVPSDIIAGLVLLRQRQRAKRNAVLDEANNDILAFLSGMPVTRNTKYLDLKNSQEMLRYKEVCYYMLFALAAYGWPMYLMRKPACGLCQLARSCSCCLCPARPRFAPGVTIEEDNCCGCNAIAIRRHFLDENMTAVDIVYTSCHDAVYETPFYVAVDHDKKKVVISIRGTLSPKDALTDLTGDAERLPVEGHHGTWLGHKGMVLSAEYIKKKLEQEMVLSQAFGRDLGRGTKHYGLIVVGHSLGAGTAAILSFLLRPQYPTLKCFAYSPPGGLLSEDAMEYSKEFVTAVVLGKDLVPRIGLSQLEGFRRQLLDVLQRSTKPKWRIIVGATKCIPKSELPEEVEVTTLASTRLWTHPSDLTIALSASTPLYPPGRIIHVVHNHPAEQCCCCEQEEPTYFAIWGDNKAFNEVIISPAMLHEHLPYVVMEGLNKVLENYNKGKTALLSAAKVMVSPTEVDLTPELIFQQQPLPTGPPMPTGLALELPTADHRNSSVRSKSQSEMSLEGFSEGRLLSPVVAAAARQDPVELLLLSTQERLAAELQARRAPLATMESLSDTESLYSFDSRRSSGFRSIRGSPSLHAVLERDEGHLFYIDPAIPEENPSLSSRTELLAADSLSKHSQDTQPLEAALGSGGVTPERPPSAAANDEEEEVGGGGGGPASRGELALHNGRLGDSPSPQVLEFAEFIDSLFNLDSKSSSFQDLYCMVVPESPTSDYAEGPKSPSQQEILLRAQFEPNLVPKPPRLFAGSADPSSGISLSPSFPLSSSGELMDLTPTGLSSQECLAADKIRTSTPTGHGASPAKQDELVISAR
As to the kind of experiment: Inhibition of human recombinant DAGL-alpha-mediated sn-1-[14C]oleoyl-2-arachidonoyl-glycerol hydrolysis to 2-AG overexpressed in african green monkey COS7 cell membrane by scintillation counting. The format is cell membranes, COS-7.

The nature of test [2]: Inhibition of MAGL-mediated [14C]2-arachidonoyl glycerol hydrolysis to [3H]arachidonic acid in african green monkey COS cell cytosolic fraction by scintillation counting. It is filed as cell-based, Chlorocebus aethiops. The settings on record: in the assay text read “[3H]2-arachidonoyl glycerol” for “[14C]2-arachidonoyl glycerol”. In a few lines:
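The 10000g cytosolic fraction of COS-7 cells, taken as the MAGL source, was incubated with 2-[3H]arachidonoylglycerol (1.0 mCi/mmol, 25 µM) in 50 mM Tris-HCl, pH 7.0, for 20 min at 37 °C. Products were separated by TLC. [3H]arachidonic acid was quantified by scintillation counting as the measure of activity.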

The target in another test is Cannabinoid receptor 1 (Homo sapiens, UniProt P21554). The test can be described thus: Displacement of [3H]CP-55940 from human recombinant CB1 receptor expressed in HEK293 cells by scintillation counting. The format is cell-based. Background: Loss of bound radioactivity is the signal in a displacement assay; it reports binding, not function.
The target in another test is Cannabinoid receptor 2 (Homo sapiens, UniProt P34972). As to the kind of experiment: Displacement of [3H]CP-55940 from human recombinant CB2 receptor expressed in HEK293 cells by scintillation counting. The format is cell-based.
The target in test [3] is T2, Fatty-acid amide hydrolase 1 (Rattus norvegicus, UniProt P97612).
T2 sequence (P97612 whole entry): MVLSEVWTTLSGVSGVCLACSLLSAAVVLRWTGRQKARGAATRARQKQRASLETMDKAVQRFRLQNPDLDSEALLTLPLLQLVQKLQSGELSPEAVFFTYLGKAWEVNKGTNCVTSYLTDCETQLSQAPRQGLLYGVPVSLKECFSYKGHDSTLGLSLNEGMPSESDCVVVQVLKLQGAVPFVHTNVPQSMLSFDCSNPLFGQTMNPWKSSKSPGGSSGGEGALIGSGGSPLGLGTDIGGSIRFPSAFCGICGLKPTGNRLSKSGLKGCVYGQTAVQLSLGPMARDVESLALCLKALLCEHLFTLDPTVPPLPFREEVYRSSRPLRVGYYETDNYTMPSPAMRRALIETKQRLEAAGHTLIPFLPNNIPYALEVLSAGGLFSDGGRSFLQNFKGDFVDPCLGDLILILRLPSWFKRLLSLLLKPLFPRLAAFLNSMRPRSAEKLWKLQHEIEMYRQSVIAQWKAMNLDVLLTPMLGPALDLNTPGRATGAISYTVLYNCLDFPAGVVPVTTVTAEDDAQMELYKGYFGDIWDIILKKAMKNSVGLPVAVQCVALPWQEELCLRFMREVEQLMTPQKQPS
As to the kind of experiment: Inhibition of FAAH-mediated [14C]anandamide hydrolysis in rat brain membrane. It is filed as cell membranes. In a few lines: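 The mixture was extracted with 2 volumes of CHCl3/CH3OH 1/1. [14C]ethanolamine in the aqueous phase was measured by scintillation counting.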

Test [4] is described as follows: Selectivity ratio of IC50 for african green monkey MAGL over IC50 for human recombinant DAGLalpha.
Test [5] is described as follows: Selectivity ratio of IC50 for african green monkey MAGL over Ki for human recombinant CB1 receptor.
Test [6] is described as follows: Selectivity ratio of IC50 for african green monkey MAGL over Ki for human recombinant CB2 receptor.
The nature of test [7]: Selectivity ratio of IC50 for african green monkey MAGL over IC50 for rat brain membrane FAAH.
A short description of test [8]: Enhancement of ionomycin-induced stimulation of 2-AG biosynthesis in mouse N18TG2 cells at 1.5 uM. It is filed as functional. In a few lines:
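Confluent mouse N18TG2 neuroblastoma cells attached to dishes were incubated for 20 min at 37 °C in medium containing 3 µM ionomycin, with vehicle or test compound. The reaction was stopped with ice-cold methanol and lipids were extracted three times with CHCl₃. Lyophilized lipids were assayed for 2-AG by isotope-dilution LC-MS. Values are % change in 2-AG levels versus vehicle (means ± SEM, N = 3).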

Cannabinoid receptor 2, sequence (P34972 whole entry): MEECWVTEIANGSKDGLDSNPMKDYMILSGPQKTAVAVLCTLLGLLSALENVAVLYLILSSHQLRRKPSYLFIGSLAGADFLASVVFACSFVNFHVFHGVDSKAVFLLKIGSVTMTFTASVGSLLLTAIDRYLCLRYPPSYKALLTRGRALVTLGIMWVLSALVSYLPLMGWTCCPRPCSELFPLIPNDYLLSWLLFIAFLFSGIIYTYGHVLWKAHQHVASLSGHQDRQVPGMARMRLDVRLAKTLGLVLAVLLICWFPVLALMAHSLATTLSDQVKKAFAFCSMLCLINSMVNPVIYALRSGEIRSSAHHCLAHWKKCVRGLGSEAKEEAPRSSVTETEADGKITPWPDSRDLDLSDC
Cannabinoid receptor 1, sequence (P21554 whole entry): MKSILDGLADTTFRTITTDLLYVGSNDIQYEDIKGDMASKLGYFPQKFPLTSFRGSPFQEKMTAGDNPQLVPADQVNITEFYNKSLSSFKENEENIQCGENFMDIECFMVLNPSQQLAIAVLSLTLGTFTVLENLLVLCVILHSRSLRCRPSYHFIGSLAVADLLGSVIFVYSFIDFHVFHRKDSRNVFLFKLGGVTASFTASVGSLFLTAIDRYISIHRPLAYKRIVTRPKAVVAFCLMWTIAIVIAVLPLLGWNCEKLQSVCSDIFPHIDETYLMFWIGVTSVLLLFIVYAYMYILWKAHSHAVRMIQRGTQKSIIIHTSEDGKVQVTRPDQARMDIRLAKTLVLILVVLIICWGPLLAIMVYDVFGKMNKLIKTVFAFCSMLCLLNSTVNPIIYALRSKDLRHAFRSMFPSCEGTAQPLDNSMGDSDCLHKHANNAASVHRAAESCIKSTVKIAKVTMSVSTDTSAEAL

On to `CCCCCCCCCCC[C@@H](C[C@@H]1OC(=O)[C@H]1CCCCCC)OC(=O)CNC=O`, for which the half-inhibitory concentration (IC50) in test [1] was determined as 2800 nM; in test [2] it was 410 nM; in test [3] it was 3000 nM. Further, the Ki at Cannabinoid receptor 1 and on Cannabinoid receptor 2 was above 10000 nM in each case. In addition, the Ratio IC50 in test [4] and in test [7] was 7 in each case. Further, the Ratio in test [5] and in test [6] was 7 in each case. Further, the Activity in test [8] is 55%.

Source of the values: ChEMBL document CHEMBL1142489, “Tetrahydrolipstatin analogues as modulators of endocannabinoid 2-arachidonoylglycerol metabolism” (J Med Chem, 2008).
